Assay results: publication PMC3949138 (Journal of veterinary pharmacology and therapeutics, 2013)
Values joined by “and” are separate entries in the source; they are usually repeats but may differ in a detail not shown here. Equal entries are not always repeated. Where two headings read alike, the source gives them in different places.

Key:
cats = experiment: Tolerability monitoring in cats; type: in vivo
Method in brief: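 Six cats dosed in the crossover (2 mg/kg IV in DMSO; 250 mg/m2 PO capsules) had physical examinations. CBC (14 parameters) and serum biochemistry (16 values) were taken 1 week before, 24 h after and 1 week after each dose. Daily food intake was recorded for 1 week before and after each dosage; days compared by […].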

dogs = settings: dog, in vivo; cited from earlier work
[1] = ref Kelly et al., 2005, cited from earlier work
[2] = Serum pharmacokinetics of SAHA in cats after IV and PO administration; type: in vivo
Method in brief: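 Six adult SPF cats (3 female, 3 male, 10–18 months) in a randomized crossover with 1-week washout: 2 mg/kg IV (20 mg/mL in DMSO) or 250 mg/m2 PO in gelatin capsules. Serum without anticoagulant at set times up to 1440 min, stored at −70 °C. d5-SAHA internal standard at 1000 ng/mL final; acetonitrile extraction; C18 UPLC, positive-ion ESI MS/MS; LOQ 2.26 ng/mL; non-compartmental parameters.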

[3] = ref Sandhu et al., 2007, cited from earlier work
[4] = system: acetylated histone (H3K9,14); type: in vivo, cats
[5] = after IV administration of the SAHA/DMSO mixture
[6] = cats n=6, 250 mg/m2 PO, mean ± SD

With `O=C(CCCCCCC(=O)Nc1ccccc1)NO` [SAHA, Suberoylanilidehydroxamic acid] the overall tolerability (cats; 2 mg/kg IV and 250 mg/m2 PO, domestic cats) was “well tolerated”, the “change in daily food intake following drug administration” value (cats; 1 week before and 1 week after each dosage (IV and PO)) was “No significant change” and the “duration of moderate bleeding from venipuncture sites” value (cats; [5]) was “up to 5 minutes”. The “moderate bleeding from venipuncture sites (cats affected)” value (cats; [5]) was 2/6, the “open-mouth breathing (cats affected)” value (cats; immediately following 2 mg/kg IV injection in DMSO) was 2/6 and the “no observed adverse effects level (NOAEL)” value (dogs) was 60 mg/kg. For the same compound, the “half-life following IV administration” value ([1]; humans, IV, 2003, Kelly et al.) was 21 to 58 min, the bioavailability ([1]; patients with advanced cancer, estimated) was 43% and the Cmax ([2]; both, cat, serum, po, 250 mg/m2) was about 160 nM. It also gave an AUC ([2]; both, serum, iv, 2 mg/kg) of 150 ± 40 ng·h/mL, an AUC(0-inf) ([2]; both, serum, iv, 2 mg/kg) of 150 ± 50 ng·h/mL and a clearance ([2]; both, serum, iv, 2 mg/kg) of 233 mL/min/kg. For the same compound, the half-life ([2]; both, serum, iv, 2 mg/kg) was 9 min, the half-life ([2]; both, serum, po, 2 mg/kg) was 120 ± 60 min and the AUC ([2]; both, serum, po, 250 mg/m2) was 0.266 µM·h and 70 ng·h/mL. For the same compound, the AUC(0-inf) ([2]; both, serum, po, 250 mg/m2) was 80 ± 20 ng·h/mL, the Cmax ([2]; both, serum, po, 250 mg/m2) was 160 nM and the bioavailability ([2]; both, serum, po, 250 mg/m2) was 8 ± 4%. For the same compound, the Cmax ([2]; cat, serum, po, 60 mg/kg) was 50.1 ng/mL, the “T1/2λz (elimination half-life)” value ([2]; cats n=6, 2 mg/kg IV in DMSO, serum, mean ± SD) was 9 ± 1.8 min and the “Percent Extrapolated (of AUC)” value ([2]; cats n=6, 2 mg/kg IV, mean ± SD) was 0.6 ± 0.2%. For the same compound, the “Cmaxobs (observed maximum serum concentration)” value [2, 6] was 41.7 ng/mL and 40 ± 10 ng/mL, the “Percent Extrapolated (of AUC)” value [2, 6] was 17 ± 7% and the “Tmaxobs (time to observed maximal serum concentration)” value [2, 6] was 36 ± 18 min. For the same compound, the oral bioavailability ([3]; dog) was 1.8%, the terminal elimination half-life ([3]; dogs, 2 mg/kg IV) was 12 min and the AUC0-τ ([3]; dogs, 20 mg/kg oral) was 0.42 µM·h. The Cmax ([3]; read-out: average Cmax, dogs, 20 mg/kg oral) was 260 nM, the “acetylated histone protein in blood leukocytes (acetyl H3/total H3)” value ([4]; 4 cats, 2 mg/kg IV and 250 mg/m2 PO) was “An increase in acetylated histone protein was detected” and the “time for acetylated histone protein to return to baseline” value ([4]; 4 cats, after IV and PO administration) was “approximately 2 hours”. The “histone acetylation in peripheral blood mononuclear cells” value ([4]; single cat #11-245, 60 mg/kg PO, 0, 60, 120, 1440 min) was “demonstrated a pharmacodynamic effect which roughly correlated with pharmacokinetics”.
